pEC50: −log10 of the molar value.
Legend:
[1] = system: Influenza A virus; assay: (§1) Antiviral activity against Influenza A virus A/Puerto Rico/8/34 (H1N1) infected in MDCK cells assessed as reduction in virus-induced cytopathic effect pre-infected with cells for 1 hrs followed by compound addition and measured after 3 days by fluorescein diacetate-based cell viability assay; format: functional, organism-based
[2] = system: Influenza A virus; assay: (§2) Antiviral activity against Influenza A virus A/Hong Kong/8/68 (H3N2) infected in MDCK cells assessed as reduction in virus-induced cytopathic effect pre-infected with cells for 1 hrs followed by compound addition and measured after 3 days by fluorescein diacetate-based cell viability assay; format: functional, organism-based
[3] = system: Influenza B virus; assay: (§3) Antiviral activity against Influenza B virus B/Lee/40 infected in MDCK cells assessed as reduction in virus-induced cytopathic effect pre-infected with cells for 1 hrs followed by compound addition and measured after 3 days by fluorescein diacetate-based cell viability assay; format: functional, organism-based; settings: B/Lee/40, MDCK
[4] = (§4) Cytotoxicity against African green monkey Vero cells assessed as reduction in cell viability incubated for 24 hrs by MTT assay; format: toxicity, cell-based; settings: chlorocebus sabaeus, Vero cells
How it was run: (§5)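 Viability of non-infected or infected cells (Vero CCL-81 or MDCK CCL-34) measured by MTT; CC50 calculated by nonlinear regression.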

[5] = system: Vero; assay: as §4; format: toxicity, cell-based; settings: chlorocebus sabaeus, vero, 24 h; how it was run: as §5
[6] = system: SARS-CoV-2; assay: (§6) Antiviral activity against SARS-CoV-2 (hCoV-19/Korea/KCDC-06/2020) infected in African green monkey Vero cells preincubated with cells for 24 hrs followed by viral infection and measured after 24 hrs by DAPI-staining based fluorescence assay; format: functional, organism-based; settings: Severe acute respiratory syndrome coronavirus 2, hCoV-19/Korea/KCDC-06/2020, Vero
[7] = system: MDCK; assay: (§7) Cytotoxicity against MDCK cells assessed as reduction in cell viability measured for 48 hrs by MTT assay; format: toxicity, cell-based, Canis lupus familiaris; settings: dog, mdck, 48 h; how it was run: as §5
[8] = system: dengue virus type 2; assay: Antiviral activity against Dengue virus 2 infected in hamster BHK-21 cells incubated for 48 hrs by renilla luciferase based assay; format: functional, organism-based; settings: BHK-21, 48 h
How it was run: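 DENV-2 replicon-bearing BHK-21 cells (DENV2-BHK); replication read out with a Renilla luciferase assay system; EC50 calculated by nonlinear regression.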

[9] = (§8) Cytotoxicity against hamster BHK-21 cells incubated for 4 days by MTS assay; format: toxicity, cell-based, Mesocricetus auratus; settings: BHK-21 cells, time 4 day
[10] = system: BHK-21; assay: as §8; format: toxicity, cell-based, Mesocricetus auratus; settings: bhk-21, 96 h, time 4 day
[11] = system: SARS-CoV-2; assay: as §6, with “Potency index, ratio of beta-D-N4-hydroxycytidine EC50 to test compound EC50 for antiviral activity against antiviral” for “Antiviral”; format: functional, Severe acute respiratory syndrome coronavirus 2; settings: time 48 hrs
[12] = system: SARS-CoV-2; assay: as §6, with “Potency index, ratio of MK-4482 EC50 to test compound EC50 for antiviral activity against antiviral” for “Antiviral”; format: functional, Severe acute respiratory syndrome coronavirus 2; settings: time 48 hrs
[13] = system: Influenza B virus; assay: as §3, with “Potency index, ratio of MK-4482 EC50 to test compound EC50 for antiviral” for “Antiviral”; format: functional; settings: time 3 day
[14] = system: dengue virus type 2; assay: Potency index, ratio of MK-4482 EC50 to test compound EC50 for antiviral activity against Dengue virus 2 infected in hamster BHK-21 cells incubated for 48 hrs by renilla luciferase based assay; format: functional
[15] = system: SARS-CoV-2; assay: as §6, with “Potency index, ratio of remdesivir EC50 to test compound EC50 for antiviral” for “Antiviral”; format: functional, Severe acute respiratory syndrome coronavirus 2; settings: time 48 hrs
[16] = system: Influenza A virus; assay: as §1, with “Potency index, ratio of ribavirin EC50 to test compound EC50 for antiviral” for “Antiviral”; format: functional; settings: time 3 day
[17] = system: Influenza A virus; assay: as §2, with “Potency index, ratio of ribavirin EC50 to test compound EC50 for antiviral” for “Antiviral”; format: functional; settings: time 3 day
[18] = system: Influenza B virus; assay: as §3, with “Potency index, ratio of ribavirin EC50 to test compound EC50 for antiviral” for “Antiviral”; format: functional; settings: time 3 day
[19] = system: dengue virus type 2; assay: Potency index, ratio of […] for antiviral activity against Dengue virus 2 infected in hamster BHK-21 cells incubated for 48 hrs by renilla luciferase based assay; format: functional
[20] = system: Influenza B virus; assay: as §3, with “Potency index, ratio of T-705 EC50 to test compound EC50 for antiviral” for “Antiviral”; format: functional; settings: time 3 day
[21] = as §7; format: toxicity, cell-based, Canis lupus familiaris; settings: dog, MDCK cells; how it was run: as §5

Compound: NC(=O)c1nc(F)cnc1O
- pEC50 [1]: 5.49
- pEC50 [2]: 5.07
- pEC50 [3]: 5.12

Compound: CCC(CC)COC(=O)[C@H](C)N[P@](=O)(OC[C@H]1O[C@@](C#N)(c2ccc3c(N)ncnn23)[C@H](O)[C@@H]1O)Oc1ccccc1
- CC50 at 24 h [4]: > 100 µM

Compound: CCOC(=O)[C@H](C)Nc1ccn([C@@H]2O[C@H](CO)[C@@H](O)[C@H]2O)c(=O)n1
- CC50 [5]: > 100 µM
- pEC50 [6]: < 4.00
- pEC50 [1]: < 4.00
- CC50 [7]: > 100 µM
- pEC50 [2]: < 4.00
- pEC50 [3]: < 4.00
- pEC50 [8]: 4.00
- CC50 at 96 h [9]: 100 µM

Compound: CCOC(=O)[C@H](Cc1ccccc1)Nc1ccn([C@@H]2O[C@H](CO)[C@@H](O)[C@H]2O)c(=O)n1
- CC50 [5]: > 100 µM
- pEC50 [6]: < 4.00
- pEC50 [1]: < 4.00
- CC50 [7]: > 100 µM
- pEC50 [2]: < 4.00
- pEC50 [3]: < 4.00
- pEC50 [8]: 4.00
- CC50 at 96 h [9]: 100 µM

Compound: NNc1ccn([C@@H]2O[C@H](CO)[C@@H](O)[C@H]2O)c(=O)n1
- CC50 [5]: > 100 µM
- pEC50 [6]: < 4.00
- pEC50 [1]: < 4.00
- CC50 [7]: > 100 µM
- pEC50 [2]: < 4.00
- pEC50 [3]: < 4.00
- pEC50 [8]: 4.00
- CC50 at 96 h [9]: 100 µM

Compound: CCOC(=O)CNc1ccn([C@@H]2O[C@H](CO)[C@@H](O)[C@H]2O)c(=O)n1
- CC50 [5]: > 100 µM
- pEC50 [6]: < 4.00
- pEC50 [1]: < 4.00
- CC50 [7]: > 100 µM
- pEC50 [2]: < 4.00
- pEC50 [3]: < 4.00
- pEC50 [8]: 4.00
- CC50 at 96 h [9]: 100 µM

Compound: CCOC(=O)[C@H](CC(C)C)Nc1ccn([C@@H]2O[C@H](CO)[C@@H](O)[C@H]2O)c(=O)n1
- CC50 [5]: > 100 µM
- pEC50 [6]: < 4.00
- pEC50 [1]: < 4.00
- CC50 [7]: > 100 µM
- pEC50 [2]: < 4.00
- pEC50 [3]: < 4.00
- pEC50 [8]: 4.00
- CC50 at 96 h [9]: 100 µM

Compound: CC(C)C(=O)ONc1ccn([C@@H]2O[C@H](CO)[C@@H](O)[C@H]2O)c(=O)n1
- pEC50 [6]: 5.46
- pEC50 [1]: 5.24
- pEC50 [2]: 5.14
- pEC50 [3]: 5.47
- pEC50 [8]: 5.40
- CC50 [10]: 10.8 µM
- Ratio EC50 [11]: >4.7
- Ratio EC50 [12]: 3.4
- Ratio EC50 [13]: 7
- Ratio EC50 [14]: 5.9
- Ratio EC50 [15]: 3
- Ratio EC50 [16]: 6
- Ratio EC50 [17]: 5
- Ratio EC50 [18]: 10
- Ratio EC50 [19]: 3
- Ratio EC50 [20]: 2

Compound: CC(C)(C)OC(=O)NNc1ccn([C@@H]2O[C@H](CO)[C@@H](O)[C@H]2O)c(=O)n1
- CC50 [5]: > 100 µM
- pEC50 [6]: < 4.00
- pEC50 [1]: < 4.00
- CC50 [7]: > 100 µM
- pEC50 [2]: < 4.00
- pEC50 [3]: < 4.00
- pEC50 [8]: 4.00
- CC50 at 96 h [9]: 100 µM

Compound: O=c1nc(NCCO)ccn1[C@@H]1O[C@H](CO)[C@@H](O)[C@H]1O
- CC50 at 24 h [4]: > 100 µM
- pEC50 [6]: < 4.00
- pEC50 [1]: < 4.00
- CC50 at 48 h [21]: > 100 µM
- pEC50 [2]: < 4.00
- pEC50 [3]: < 4.00
- pEC50 [8]: 4.00
- CC50 at 96 h [9]: 100 µM

Compound: NC12CC3CC(CC(C3)C1)C2 [AMANTADINE]
- pEC50 [1]: < 4.00
- pEC50 [2]: 5.19
- pEC50 [3]: < 4.00

Compound: CC(C)C(=O)OC[C@H]1O[C@@H](n2ccc(NO)nc2=O)[C@H](O)[C@@H]1O [MOLNUPIRAVIR]
- pEC50 [6]: 4.93
- pEC50 [1]: 5.18
- pEC50 [2]: 5.22
- pEC50 [3]: 4.62
- pEC50 [8]: 4.63
- CC50 [10]: 42.2 µM

Compound: O=c1nc(NO)ccn1[C@@H]1O[C@H](CO)[C@@H](O)[C@H]1O [N-HYDROXYCYTIDINE]
- CC50 [5]: 16.5 µM
- pEC50 [6]: < 4.78
- pEC50 [1]: 5.77
- CC50 [7]: > 100 µM
- pEC50 [2]: 5.64
- pEC50 [3]: > 5.92
- pEC50 [8]: 5.55
- CC50 [10]: 5.75 µM

Compound: NC(=O)c1ncn([C@@H]2O[C@H](CO)[C@@H](O)[C@H]2O)n1 [RIBAVIRIN]
- CC50 at 48 h [21]: > 100 µM
- pEC50 [3]: 4.48
- pEC50 [8]: 5.94
- CC50 [10]: 5.46 µM
